Measurements as given in ChEMBL document CHEMBL1127454, “Differential inhibition of aminopeptidase A and aminopeptidase N by new beta-amino thiols” (J Med Chem, 1994).

molecular target: T1, Aminopeptidase N (Sus scrofa, UniProt P15145); assay: Inhibitory potency was measured on aminopeptidase N (APN)
T1 sequence (P15145 whole entry): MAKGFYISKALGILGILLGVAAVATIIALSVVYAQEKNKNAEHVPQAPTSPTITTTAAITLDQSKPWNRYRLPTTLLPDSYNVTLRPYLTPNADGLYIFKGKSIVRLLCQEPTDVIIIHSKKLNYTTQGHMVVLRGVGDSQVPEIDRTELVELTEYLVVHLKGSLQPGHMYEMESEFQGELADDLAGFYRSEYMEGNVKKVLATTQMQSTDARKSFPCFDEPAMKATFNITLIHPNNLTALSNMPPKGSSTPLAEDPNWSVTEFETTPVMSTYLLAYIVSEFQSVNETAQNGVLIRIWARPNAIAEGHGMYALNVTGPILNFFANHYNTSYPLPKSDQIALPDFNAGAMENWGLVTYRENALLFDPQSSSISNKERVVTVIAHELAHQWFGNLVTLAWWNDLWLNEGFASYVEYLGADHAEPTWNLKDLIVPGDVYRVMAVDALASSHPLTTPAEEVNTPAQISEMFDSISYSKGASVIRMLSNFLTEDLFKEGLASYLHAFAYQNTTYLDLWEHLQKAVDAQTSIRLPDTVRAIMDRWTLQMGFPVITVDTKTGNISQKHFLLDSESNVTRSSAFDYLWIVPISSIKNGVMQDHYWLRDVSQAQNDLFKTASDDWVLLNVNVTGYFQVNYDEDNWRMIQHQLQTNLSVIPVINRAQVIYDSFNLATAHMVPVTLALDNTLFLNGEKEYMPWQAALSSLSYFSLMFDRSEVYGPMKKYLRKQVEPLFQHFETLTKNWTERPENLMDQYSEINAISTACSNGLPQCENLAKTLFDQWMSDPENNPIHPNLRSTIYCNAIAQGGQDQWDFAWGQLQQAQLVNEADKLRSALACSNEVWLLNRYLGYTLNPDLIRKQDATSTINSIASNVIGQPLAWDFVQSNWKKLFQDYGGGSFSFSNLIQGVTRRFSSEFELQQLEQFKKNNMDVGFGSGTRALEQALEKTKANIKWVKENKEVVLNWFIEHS
How it was run: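 APN preincubated 15 min at 25 °C with varied inhibitor levels in 50 mM Tris-HCl pH 7.4. […] Reaction run 15 min, stopped with HCl. Released [3H]Tyr separated on polystyrene beads and counted by liquid scintillation. Thiols dissolved with DTT (100 equiv). Ki derived from IC50 via Cheng-Prusoff, competitive inhibition assumed. Three experiments, triplicate.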

`CC(CC(N)CS)C(=O)O` (centres undefined) and `CC(C[C@H](N)CS)C(=O)O` (some centres undefined) are within 1.5-fold of each other in Ki: 2800 nM for the first, 4000 nM for the second.

Compared with `N[C@@H](CS)CCCC(=O)O`, `N[C@H](CS)CCCC(=O)O` is 47-fold lower in Ki: 15500 nM for the first, 330 nM for the second. The second binds more tightly here.

Going from `NC(CS)CCC(C(=O)O)C(=O)O` (centres undefined) to `NC(CS)CC(C(=O)O)C(=O)O` (centres undefined), the Ki rises from 600 nM to 4500 nM (7.5-fold). The first binds more tightly here.

First: N[C@H](CS)CCCC(=O)NO
Second: NC(CS)CCCCC(=O)O (centres undefined)
The Ki of the first is 7.6-fold lower: 37 nM for the first, 280 nM for the second. The first binds more tightly here.

Compared with `NC(CS)CCCP(=O)(O)O` (centres undefined), `NC(CS)CCP(=O)(O)O` (centres undefined) is 3.2-fold higher in Ki: 3700 nM for the first, 12000 nM for the second. The first binds more tightly here.

Compared with `N[C@H](CS)CCS(=O)(=O)O`, `N[C@H](CS)CCCS(=O)(=O)O` is 13-fold lower in Ki: 25000 nM for the first, 1900 nM for the second.

In the case of `N[C@H](CS)CCCS`, the Ki is reported as 32 nM.

molecular target: Glutamyl aminopeptidase (Oryctolagus cuniculus); assay: Inhibition of aminopeptidase A (APA)

`N[C@H](CS)CCC(=O)O` gave a Ki of 140 nM.
